Assay outcomes from PubChem.
DNMT1 inh – inhibitors of human DNMT1; 0.83% of 360,000 active; inhibition (reported as % activation of signal), % at 10 µM; P26358; DNMT1 molecular beacon, Hinp1I cleavage, fluorescence; in the data active = inhibition above about 50%
LMPTP inh – LMPTP (human) inhibition. AID 651560. inhibition, % at 20 µM. 0.22% of 360,000 active. recombinant LMPTP-A, OMFP fluorogenic substrate, fluorescence intensity. P24666;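 active = compounds that cut the enzyme signal by at least half of the control window in the single-dose screen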
Target sequence (P24666 whole entry, looked up): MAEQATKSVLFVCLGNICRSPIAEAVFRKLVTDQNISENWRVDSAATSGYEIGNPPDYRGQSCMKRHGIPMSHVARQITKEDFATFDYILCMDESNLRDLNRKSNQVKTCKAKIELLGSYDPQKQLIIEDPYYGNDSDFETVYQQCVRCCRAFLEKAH
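Test system – LMPTP-A enzyme · Amount – LMPTP-A at 0.625 nM final in the reaction · Buffer or medium – Bis-Tris pH 6.0, DTT, detergent · Reagent – OMFP 400 µM · Doses – single 20 µM dose · Schedule – reaction 50 min, room temperature, dark · Detection – fluorescence intensity of OMFP turnover product · Evaluation – percent inhibition versus substrate-only and uninhibited controls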
SUMO1-SIM PPI – alters human SUMO1 binding to SIM partners; P63165; SUMO1 binding to a labelled peptide, TR-FRET, 1 h; inhibition, % at 20 µM; 0.33% of 360,000 active; AID 602429; in the data active = inhibition above about 37%
Target sequence (P63165 whole entry, looked up): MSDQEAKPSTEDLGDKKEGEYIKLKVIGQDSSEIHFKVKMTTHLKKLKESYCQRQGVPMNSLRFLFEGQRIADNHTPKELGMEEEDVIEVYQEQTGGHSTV
STEP inh – inhibitors of human striatal-enriched phosphatase STEP. P54829. recombinant STEP, OMFP fluorogenic substrate, fluorescence. inhibition, % at 20 µM. 0.25% of 360,000 active. AID 588621;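 active = inhibition at 20 µM, scaled per plate between control wells, above about 37%, limit read from the data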
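medium = Bis-Tris buffer pH 6.0, 2.5 mM DTT, 0.005% Tween 20 | test system = STEP (striatal-enriched tyrosine phosphatase) enzyme, cell-free | measure = normalized % inhibition | compound dosing = 20 µM, 1% DMSO | also added = 25 µM OMFP | schedule = reaction 20 min, ambient temperature | measured by = fluorescence read at 480 nm ex / 540 nm em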
Scp1 inh – blocks human Scp-1 phosphatase activity | inhibition, % at 20 µM | 0.88% of 340,000 active | Recombinant Scp1, phosphopeptide, malachite green phosphate absorbance | Q9GZU7;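 active = inhibition above about 50% at 20 µM, limit read from the data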
Target sequence (Q9GZU7 76-261 limits assumed): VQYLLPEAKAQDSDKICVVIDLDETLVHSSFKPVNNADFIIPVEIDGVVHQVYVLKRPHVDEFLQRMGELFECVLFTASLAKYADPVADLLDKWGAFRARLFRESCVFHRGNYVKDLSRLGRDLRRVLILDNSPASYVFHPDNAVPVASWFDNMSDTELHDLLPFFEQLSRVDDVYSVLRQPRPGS
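System: truncated SCP-1 phosphatase (76-261aa); medium: Tris acetate buffer pH 5.5 with MgCl2 and Tween-20; incubation: 45 min room-temperature reaction, 5 min colour, 30 min stabiliser; compound: single 20 µM dose, 1% DMSO; reagent: Phosphorylated 17-residue peptide substrate; read-out: % inhibition at 20 µM; technique: colorimetric free-phosphate detection, absorbance 630 nm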
STEP inh conf – confirmation of human STEP phosphatase inhibitors; 32% of 520 active; AID 623866; recombinant STEP, OMFP fluorogenic substrate, fluorescence; shares compounds with STEP inh; inhibition, % at 20 µM; call rule not given here
A number is an active result; . = inactive; / = no result given. The list is not random: actives were taken first. Their share in the collection is about 1.7%.

SMILES	DNMT1 inh	LMPTP inh	SUMO1-SIM PPI	STEP inh	Scp1 inh	STEP inh conf
CSc1ccc(C(=S)N2CCN(C)CC2)cc1	.	.	.	73	.	.
COc1ccc(S(=O)(=O)N=C2C=C(C)C(=O)C(C)=C2)cc1	.	.	.	45	.	.
COc1ccc(N2C(=O)C(Cl)=C(N3CCCC3)C2=O)cc1	.	.	.	.	.	/
Nc1ccc2c(O)cc(S(=O)(=O)O)cc2c1	93	.	.	38	67	68
O=[N+]([O-])c1nn(-c2ccc(Cl)cc2)n(O)c1=NCc1cccnc1	.	.	.	.	.	/
Cc1ccc(Cn2c(SCC(=O)Nc3cc(C)on3)nc3ccccc3c2=O)cc1	.	.	.	41	.	.
CCOC(=O)c1cnn(-c2ncnc3sc(C)c(C)c23)c1N	.	.	.	70	.	.
Cc1ccc(Cn2c(SCCN3CCCCC3)nc3c2c(=O)[nH]c(=O)n3C)cc1	.	.	.	61	.	.
O=C(Cc1ccc(F)cc1)Nc1cc(S(=O)(=O)N2CCOCC2)ccc1N1CCCCC1	.	.	.	.	/	/
[O-][n+]1ccc(CC(O)(C(F)(F)F)C(F)(F)F)cc1	.	.	.	.	/	/
Cc1ccc(S(=O)(=O)N2CCC(C(=O)OCC(=O)N(C)C3CCS(=O)(=O)C3)CC2)cc1C (stereo unspecified)	.	.	.	.	.	/
O=S(=O)(Nc1ccc(Cl)cc1)c1ccc(N2CCOCC2)c(NC(=S)NCCN2CCOCC2)c1	.	.	.	92	.	71
CCCCCC(=O)Nc1cccc(C2=NOC3(C2)C[C@@H](C(N)=O)N(C(=O)c2ccc(OC)cc2)C3)c1 (stereo partly specified)	.	.	.	.	.	/
CCC(=O)C1CCCN(C(=O)CCc2nnc(C3(c4ccc(Cl)cc4)CCC3)o2)C1 (stereo unspecified)	.	.	.	.	.	/
CCN1CCN(C(=S)c2ccc(Br)cc2)CC1	.	.	.	88	.	45
Fc1ccc(-n2c(=S)[nH]c3cccnc32)cc1	.	.	.	65	.	.
CCN1CCN(CCCN(Cc2ccco2)C(=S)Nc2cc(Cl)ccc2C)CC1	.	.	.	41	.	.
CCNC(=O)C1(C)CCN(C(=O)c2ccc3snnc3c2)C1 (stereo unspecified)	.	.	.	.	/	/
CC(=O)C1=CCC(c2ccccc2F)N(S(=O)(=O)c2ccc(C)cc2)C1 (stereo unspecified)	.	.	.	.	/	/
COc1ccc(NC(=O)CN2C(=O)COc3ccc(C)cc32)c(OC)c1	.	.	.	72	.	.
CCN(CC(=O)Nc1ccc(OC)cc1)C(=O)c1cccc(S(=O)(=O)N2CCN(c3ccccc3)CC2)c1	.	.	.	.	/	/
CCc1ccccc1NC(=O)Cn1nnc(C(=O)NCc2cccc(OC)c2)c1N	.	.	.	.	.	/
O=C1C(=O)c2ccccc2C(O)=C1c1ccccc1F	.	.	.	.	.	/
Cc1cc(C)cc(NC(=S)NC2CC3CCCC(C2)N3C2CCCC2)c1 (stereo unspecified)	.	.	.	40	.	.
Cc1ccc(NC(=O)Cn2cncc2-c2ccc([N+](=O)[O-])cc2)cc1C	.	.	.	48	.	.
SMILES	DNMT1 inh	LMPTP inh	SUMO1-SIM PPI	STEP inh	Scp1 inh	STEP inh conf
O=C1NC[C@H](Cc2ccccc2)N(CC2CCN(CCc3ccc(-c4ccccc4)cc3)CC2)C1=O	.	.	.	.	.	/
Cc1cccc(C)c1NC(=S)N(Cc1ccco1)C1CCN(C(C)C)CC1	.	.	.	46	.	.
CC(=O)Nc1cc(-c2ccccc2N(C)C)cn2c(-c3ccccc3)cnc12	.	.	.	.	/	/
O=S(=O)(O)c1cc(O)c2cc(Nc3ccccc3)ccc2c1	98	83	77	72	88	100
O=S1OCCN1c1ccccc1 (stereo unspecified)	.	.	.	42	.	.
Brc1ccc(-c2nnc(-c3ccc4c(c3)OCO4)o2)o1	.	.	.	.	.	/
c1ccc(-c2nnc(-c3ccco3)o2)cc1	.	.	.	.	.	/
COc1ccc(CNC(=O)CN2C(=O)NC3(CCCCCC3)C2=O)cc1OC	.	.	.	.	.	/
O=C(Nn1cnnc1)c1ccc(Br)s1	.	.	.	118	.	.
CCOC(=O)C1CCN(C(=O)C(C)Sc2nnc3ccccn23)CC1 (stereo unspecified)	.	.	.	.	.	/
CN1CCN(C(=S)c2ccc([N+](=O)[O-])cc2)CC1	.	.	.	80	.	.
COc1ccc(/C=C(\NC(=O)c2ccco2)C(=O)N2CCCCC2)cc1	.	.	.	.	.	/
Cc1ccc(NC(=S)N(CCCN2CCOCC2)Cc2cccs2)c(C)c1	.	.	.	55	.	.
Cc1cc(NC(=O)CSc2nc3ccccc3c(=O)n2Cc2ccccc2)no1	.	.	.	.	.	/
CC1(C)Cc2c(sc(N)c2C#N)C(C)(C)N1	.	.	.	44	.	.
Cn1c(=O)[nH]c(=O)c2c1nc(SCCN1CCCCC1)n2CCCc1ccccc1	.	.	.	80	.	46
CCN1CCN(C(=S)c2ccc(O)cc2)CC1	.	.	.	88	.	49
COC(=O)C1=C(CS(=O)(=O)c2ccc(Cl)cc2)NC(=O)NC1c1ccc(O)cc1 (stereo unspecified)	.	.	.	93	.	.
O=C(O)c1ccc(NC(=S)Nc2ccccc2)cc1	.	.	.	107	.	.
COc1ccc(N(C(=O)Cn2nnc(-c3ccc(Cl)cc3)n2)C(C(=O)NCC2CCCO2)c2ccncc2)cc1 (stereo unspecified)	.	.	.	.	.	/
CCCCCC(=O)N1CC2(CC(c3cccc(NC(=O)[C@@H]4CCC(=O)N4)c3)=NO2)C[C@@H]1C(N)=O (stereo partly specified)	.	.	.	.	.	/
S=c1nc[nH]c2c1ncn2-c1ccc(Cl)cc1	.	.	.	86	.	38
O=C(O)c1cccc(S(=O)(=O)NNc2ccccc2C(F)(F)F)c1	.	.	88	44	.	.
O=C(C1CCCCC1)N1C[C@H](O)[C@@H](n2cc(C3CC3)nn2)C[C@@H]1c1ccccc1	.	.	.	.	/	/
Nc1c(C(=O)c2ccc(Br)cc2)oc2ccccc12	.	.	.	43	.	.
SMILES	DNMT1 inh	LMPTP inh	SUMO1-SIM PPI	STEP inh	Scp1 inh	STEP inh conf
Cc1ccc(NC(=O)COC(=O)CC2CC3CCC2C3)cc1S(=O)(=O)N1CCOCC1 (stereo unspecified)	.	.	.	.	.	/
COc1cccc(C2CC3(CC(C)(C)NC(=S)N3)Oc3cc(O)ccc32)c1 (stereo unspecified)	.	.	.	112	.	.
COc1ccc(C(=O)Nc2cc(-c3ccc(C)cc3)no2)cc1	.	.	.	94	.	.
CN1CCN(C(=S)c2ccc(N(C)C)cc2)CC1	.	.	.	83	.	.
CN1CCN(C(=S)c2ccc(Br)cc2)CC1	.	.	.	80	.	43
O=C(COC(=O)Cn1ccc(=O)[nH]c1=O)Nc1ccc(F)cc1	.	.	.	.	.	/
CN(C)c1ccc(CCc2ccc(N)cc2)cc1	.	.	.	.	.	/
O=C(CCN1C(=O)/C(=C/c2ccccc2)SC1=S)NC1CCS(=O)(=O)C1 (stereo unspecified)	.	.	.	.	.	/
CCn1cc(C(=O)NCCCN(CC(C)C)CC(C)C)c(=O)c2cc(S(=O)(=O)N(C)C3CCCCC3)ccc21	.	.	.	.	.	/
